Values after ≈ are worked out from the molar mass of the structure shown.
How the values were obtained:
Type in all cases: functional
[1] = tested on: Acinetobacter baumannii; experiment: Antimicrobial activity against carbapenem-susceptible Acinetobacter baumannii isolate A1 by Etest method
In short: (§1)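 Etest strips on Mueller-Hinton agar, incubated at 37°C; MIC read from strip for clinical A. baumannii isolates A1 and A2 (clonally related, genotyped by ApaI PFGE).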

[2] = tested on: Acinetobacter baumannii; experiment: Antimicrobial activity against carbapenem-resistant Acinetobacter baumannii isolate A2 by Etest method; in short: as §1
[3] = tested on: Acinetobacter baumannii; experiment: Antimicrobial activity against bla OXA-66 gene-deficient Acinetobacter baumannii isolate A2 by Etest method; in short: as §1

SMILES	MIC [1] [µg/mL]	MIC [2] [µg/mL]	MIC [3] [µg/mL]
CC(C)(O/N=C(\C(=O)N[C@@H]1C(=O)N2C(C(=O)[O-])=C(C[n+]3ccccc3)CS[C@H]12)c1csc(N)n1)C(=O)O [CEFTAZIDIME]	128 (≈ 234 µM)	128 (≈ 234 µM)	128 (≈ 234 µM)
C[C@@H](O)[C@H]1C(=O)N2C(C(=O)O)=C(SCCNC=N)C[C@H]12 [IMIPENEM ANHYDROUS]	2 (≈ 6.68 µM)	4 (≈ 13.4 µM)	0.5 (≈ 1.67 µM)
C[C@@H](O)[C@H]1C(=O)N2C(C(=O)O)=C(S[C@@H]3CN[C@H](C(=O)N(C)C)C3)[C@H](C)[C@H]12 [MEROPENEM]	3 (≈ 7.82 µM)	6 (≈ 15.6 µM)	0.5 (≈ 1.3 µM)
CO[C@H]1/C=C/O[C@@]2(C)Oc3c(C)c(O)c4c(O)c(c(/C=N/N5CCN(C)CC5)c(O)c4c3C2=O)NC(=O)/C(C)=C\C=C\[C@H](C)[C@H](O)[C@@H](C)[C@@H](O)[C@@H](C)[C@H](OC(C)=O)[C@@H]1C [RIFAMPIN]	8 (≈ 9.72 µM)	8 (≈ 9.72 µM)	128 (≈ 156 µM)
